This is an account of results in PubChem BioAssay AID1665 (Sanford-Burnham Center for Chemical Genomics, 2009).

Calls of active or inactive are those of the source.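 Rule for the calls: active = nuclear translocation activity above 50% at 5 µM, with a well cell count of 50 or more; inconclusive = wells under 50 cells across six images, flagged as toxic; inactive = the rest.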

The subject of this assay is HeLa beta-catenin nuclear translocation, immunofluorescence imaging. The assay is described as follows: beta-catenin nuclear localization change in HeLa – imaging, HeLa cells, immunofluorescence, high-content, primary screen (AID 1665). In outline: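 Technique: fluorescence imaging of beta-catenin antibody stain plus DAPI / Material: human HeLa cell line / Incubation: compound treatment 24 h, 37°C, 5% CO2 / Read-out basis: % activation of per-cell nuclear versus cytoplasmic median beta-catenin signal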
On to `CCOC(=O)N1CCN(C(=O)c2cc(-c3ccc(OCC)cc3)nc3ccccc23)CC1`, for which the EC50, beta-catenin nuclear translocation induction (lower = more potent) was 2.06 µM.
The result for `Cn1c2ccccc2c(=O)c2c(=O)n(Cc3ccco3)c(COc3ccccc3)nc21` reads > 16 µM (inactive); that for `COC(=O)c1[nH]c2ccc(Br)cc2c1NC(=O)CN1CCN(C2CCCCC2)CC1`, 3.85 µM; that for `CCN1/C(=C/c2ccc3cc(C)ccc3[n+]2C)Sc2ccc3sccc3c21`, > 20 µM (inactive).
Turning to `COc1ccc2nc3c(cc2c1)c(NC(=O)c1cccs1)nn3CC(C)C`, the EC50, beta-catenin nuclear translocation induction (lower = more potent) is > 20 µM (inactive).
For the compound `Oc1c(/C=C/C=C/C=Nc2ccccc2)sc(=S)n1Cc1ccccc1`, the EC50, beta-catenin nuclear translocation induction (lower = more potent) was > 20 µM (inactive).
Next, `O=c1ccc2[n+]([O-])c3ccc(O)cc3oc-2c1`: 7.27 µM.
Next, `C=CCC1C=C(Cc2ccccc2)CC(CC=C)N1` (stereo not given): > 20 µM (inactive); `CN1\C(=C/C=C/C=C/C=[N+](C)C)C(C)(C)c2ccccc21`: 9.2 µM.
For `CCOC(=O)/C(=C/C=C1\Sc2cc(OCC)c(OCC)cc2N1CC)C(C)=O`, the EC50, beta-catenin nuclear translocation induction (lower = more potent) is > 20 µM (inactive).
Next, `CCCCn1c(O)c(/C=C/C=C/C=Nc2ccccc2)sc1=S`: 8.79 µM.
Next, `CCC(/C=C1\Sc2ccc(OC)cc2N1CCO)=C\c1sc2ccc(OC)cc2[n+]1CCO`: > 20 µM (inactive); `CC[n+]1c(/C=C/C=C/N(C(C)=O)c2ccccc2)sc2ccccc21`: 8.42 µM; `CCN1C(=O)/C(=C/C=C2/Sc3ccccc3N2CCO)SC1=S`: > 20 µM (inactive).
As for `C=CC[C@H]1CC(Cc2ccccc2)=C[C@H](CC=C)N1`, the EC50, beta-catenin nuclear translocation induction (lower = more potent) was 0.77 µM.
The result for `Cn1c(O)c(/C=C/C=Nc2ccccc2)c(=O)n(C)c1=S` reads > 20 µM (inactive); that for `Cc1ccc2nc(/C(C#N)=C\c3ccc([N+](=O)[O-])o3)[nH]c2c1`, 9.06 µM.
The result for `Cn1c(-c2ccccc2)cc2c3no[n+]([O-])c3ccc21` reads > 20 µM (inactive).
Next, `O=C(CSc1ncnc2nc[nH]c12)NCCc1ccccc1`: 1.75 µM; `COc1ccc(/C=C(/NC(=O)c2cccc([N+](=O)[O-])c2)C(=O)O)cc1OC`: > 20 µM (inactive).
On to `Cc1ccc(NC(=O)Nc2ccnc(-c3cccnc3)n2)cc1`, for which the EC50, beta-catenin nuclear translocation induction (lower = more potent) was > 20 µM (inactive).
`CCN1/C(=C/C=C/c2oc3ccc4ccccc4c3[n+]2CC)Oc2ccc3ccccc3c21`: the EC50, beta-catenin nuclear translocation induction (lower = more potent) was 5.18 µM.
Regarding `O=C1NC(=O)C(=C/C=C/c2coc3ccc(Br)cc3c2=O)C(=O)N1`, the EC50, beta-catenin nuclear translocation induction (lower = more potent) was > 20 µM (inactive).
Take `Cc1cc(NCCOCCO)n2ncc(-c3ccc(Cl)cc3)c2n1`: the EC50, beta-catenin nuclear translocation induction (lower = more potent) was 8.01 µM.
As to `CCN(CC)c1ccc(/C=C/c2cc(-c3ccccc3)c3ccccc3n2)cc1`, the EC50, beta-catenin nuclear translocation induction (lower = more potent) is 2.56 µM.
For the compound `CN1C(=O)/C(=C/c2ccc(N3CCCCCC3)o2)C(=O)NC1=S`, the EC50, beta-catenin nuclear translocation induction (lower = more potent) is 2.9 µM.
With `CCN1/C(=C/C=C/C=C/c2sc3ccccc3[n+]2CC)Sc2ccccc21`, the EC50, beta-catenin nuclear translocation induction (lower = more potent) is 3.73 µM.
Take `CCN1C(c2ccccc2)=C(c2ccccc2)S/C1=C/C=C1\SC(=S)N(C)C1=O`: the EC50, beta-catenin nuclear translocation induction (lower = more potent) was 0.56 µM.
In the case of `CCC(/C=C1\Sc2ccc(OC)cc2N1CC)=C\c1sc2ccc(OC)cc2[n+]1CCCS(=O)(=O)[O-]`, the EC50, beta-catenin nuclear translocation induction (lower = more potent) was 4.19 µM.
On to `CC1=CC(C)C(COC(N)=O)(COC(N)=O)C(C)C1` (stereo not given), for which the EC50, beta-catenin nuclear translocation induction (lower = more potent) was 4.49 µM.
